The subject of one test is Plasmodium falciparum. The experiment in a line: Antiplasmodial activity against Plasmodium falciparum Dd2 after 72 hrs by SYBR Green I dye-based assay. The test is classed as functional, organism-based. The conditions noted are these: Dd2, 72 h. In short, it runs like this: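 Ring-stage Dd2 cultures at 1% hematocrit and 1% parasitemia grown 72 h at 37 °C under 5.05% CO₂/4.93% O₂/90.2% N₂ with increasing drug concentrations. Viability read by SYBR Green I DNA quantitation in lysis buffer (0.4 μL dye/mL). IC₅₀ by nonlinear regression. Mean of three independent determinations, each in duplicate, ±SEM.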

For a further test, the system named is HEK293. The test is described as follows: Cytotoxicity against HEK293 cells assessed as reduction in cell viability after 24 hrs by resazurin dye based assay. The settings on record: Homo sapiens, HEK293, 24 h. In short, it runs like this:
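10,000 HEK293 cells per well allowed to adhere, then medium replaced with medium containing varying compound amounts for 24 h. Resazurin sodium salt (0.125 mg/mL, 10 μL per well) added for 2 h. Viability from fluorescence at 585 nm, excitation 540 nm.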

The test system of another test is A2780. The experiment in a line: Antiproliferative activity against human A2780 cells after 2 days by alamar blue assay. It is filed as functional, cell-based. The settings on record: A2780, 48 h.

In the case of `C=C(C)C(=O)O[C@@H]1C/C(C)=C\[C@@]2(O)C=C(C)[C@H](O2)[C@H]2OC(=O)C(COC(C)=O)=C12`, the half-maximal inhibitory concentration (IC50) in the test with Plasmodium falciparum was found to be 44.3 µM; in the test on HEK293, 58.8 µM.
Regarding `C=C(C)C(=O)O[C@H]1C/C(C)=C\C(=O)/C=C(C)/C=C2/OC(=O)C(COC(C)=O)=C21`, the IC50 was 1.49 µM with Plasmodium falciparum, 3.5 µM in the test on HEK293 and 0.21 µM in the test with A2780.
Consider `C=C(C)C(=O)O[C@H]1C/C(C)=C\C(=O)C[C@@]2(C)O[C@H]2[C@H]2OC(=O)C(COC(C)=O)=C12`, for which the IC50 with Plasmodium falciparum amounted to 12.1 µM; in the test on HEK293, 23.8 µM.
Take `C=C(C)C(=O)O[C@H]1C/C(C)=C\C(=O)/C=C(\C)[C@@H](O)[C@@H]2OC(=O)C(COC(C)=O)=C12`: the IC50 in the test on Plasmodium falciparum came out at 37.1 µM; in the test on HEK293, 56 µM.
In the test with Plasmodium falciparum, `C[C@@H]1CC[C@H]2[C@@H](C)C(=O)O[C@@H]3O[C@@]4(C)CC[C@@H]1[C@]32OO4` [ARTEMISININ] gave an IC50 of 0.007 µM.

The values above are taken from ChEMBL document CHEMBL4118047, “Antiplasmodial Sesquiterpenoid Lactones from Trichospira verticillata: Structure Elucidation by Spectroscopic Methods and Comparison of Experimental and Calculated ECD Data” (J Nat Prod, 2017).
